The target of data set [1] is T1, CB1 (Homo sapiens, UniProt P21554). The class given is cell-based.
The nature of data set [2]: metabolic stability in human hepatic S9 fraction. The class given is in vitro ADME. An outline of the steps:
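Pooled mixed-gender human hepatic S9 at 1 mg/mL, test compound at 10 μM final. Buffer: 50 mM potassium phosphate pH 7.4, 3 mM MgCl2, NADPH-regenerating system (1 mM NADP, 5 mM glucose-6-phosphate, 1 unit/mL G6PDH). Triplicates sampled at 0, 15, 30, 60, 120 min. Stopped with 3 vol acetonitrile; LC-MS/MS against standard curves in blank matrix. Read-out is percent remaining.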

In a further data set the test system is MDCK-mdr1 cells. Description: MDCK-mdr1 permeability assay. The format is in vitro ADME, canine. As to conditions: apical to basal, 10 μM, 1 h at 37 °C. In outline: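 MDCK cells transfected with human MDR1 grown on filters for 4 days to confluence in DMEM/F12 with 10% FBS and antibiotics. Test compound added apically in HBSS with 25 mM D-glucose, HEPES-buffered to pH 7.4. Apical and basal samples collected, dried under nitrogen, and quantified by LC-MS/MS in MRM mode. Percent transfer apical to basal reported; mean of 2–3 measurements.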

In data set [3] the target is T1, CB1. The format is binding. Conditions: selectivity, [3H]CP55940 displacement.
Data set [4] is described as follows: pharmacokinetic evaluation in vivo, plasma and brain levels after oral dosing. Further details: species or system Sprague–Dawley rats.
For data set [5] the following is noted: SD rats, 2–3 h postdose; cited from earlier work.

T1 sequence (P21554 whole entry): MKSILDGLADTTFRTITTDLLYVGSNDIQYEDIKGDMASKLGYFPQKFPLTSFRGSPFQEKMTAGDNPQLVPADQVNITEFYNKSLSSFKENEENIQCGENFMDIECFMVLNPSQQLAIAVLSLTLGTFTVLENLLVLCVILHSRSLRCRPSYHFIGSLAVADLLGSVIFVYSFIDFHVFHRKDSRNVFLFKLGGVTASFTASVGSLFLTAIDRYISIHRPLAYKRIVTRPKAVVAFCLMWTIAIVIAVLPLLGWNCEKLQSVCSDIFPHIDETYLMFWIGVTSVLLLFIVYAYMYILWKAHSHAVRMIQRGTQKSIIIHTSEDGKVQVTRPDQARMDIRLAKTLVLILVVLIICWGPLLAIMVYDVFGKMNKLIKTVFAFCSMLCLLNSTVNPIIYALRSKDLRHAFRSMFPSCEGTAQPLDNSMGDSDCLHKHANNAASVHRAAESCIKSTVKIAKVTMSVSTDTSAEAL

Turning to `CCOC(=O)CNC(=O)NC1(c2ccccc2)CCN(c2ncnc3c2nc(-c2ccccc2Cl)n3-c2ccc(Cl)cc2)CC1` [Compound 13f, Ethyl 2-[({1-[8-(2-chlorophenyl)-9-(4-chlorophenyl)-9H-purin-6-yl]-4-phenylpiperidin-4-yl}carbamoyl)amino]acetate], the Kb at CB1 [1] was determined as 171 nM.
Regarding `CC(C)(C)NC(=O)NC1(c2ccccc2)CCN(c2ncnc3c2nc(-c2ccccc2Cl)n3-c2ccc(Cl)cc2)CC1` [Compound 13a, 3-tert-Butyl-1-{1-[8-(2-chlorophenyl)-9-(4-chlorophenyl)-9H-purin-6-yl]-4-phenylpiperidin-4-yl}urea], in data set [2], the “metabolism in S9 fraction (in words)” value is on record as “significant metabolism”. The “MDCK-mdr1 A to B” value in the data set with MDCK-mdr1 cells is on record as less than 1%. This compound displayed a Kb on CB1 [1] of 19.2 nM.
Consider `CCCCNC(=O)NC1CCN(c2ncnc3c2nc(-c2ccccc2Cl)n3-c2ccc(Cl)cc2)CC1` [Compound 17f, 3-Butyl-1-{1-[8-(2-chlorophenyl)-9-(4-chlorophenyl)-9H-purin-6-yl]piperidin-4-yl}urea], for which the Kb on CB1 [1] was 49 nM.
The compound `CC(C)NC(=O)N1CCC(Nc2ncnc3c2nc(-c2ccccc2Cl)n3-c2ccc(Cl)cc2)CC1` [Compound 14d, 4-{[8-(2-Chlorophenyl)-9-(4-chlorophenyl)-9H-purin-6-yl]amino}-N-(propan-2-yl)piperidine-1-carboxamide] came in with a Kb at CB1 [1] of 495 nM.
On the same count and under the same terms, in the case of `CCNC(=O)NC1(c2ccccc2)CCN(c2ncnc3c2nc(-c2ccccc2Cl)n3-c2ccc(Cl)cc2)CC1` [Compound 13b, 1-{1-[8-(2-Chlorophenyl)-9-(4-chlorophenyl)-9H-purin-6-yl]-4-phenylpiperidin-4-yl}-3-ethylurea] it was 443 nM.
As for `NC1(c2ccccc2)CCN(c2ncnc3c2nc(-c2ccccc2Cl)n3-c2ccc(Cl)cc2)CC1` [Compound 11, 1-[8-(2-Chlorophenyl)-9-(4-chlorophenyl)-9H-purin-6-yl]-4-phe-nylpiperidin-4-amine], the “MDCK-mdr1 A to B” value with MDCK-mdr1 cells is reported as less than 1%. This compound also returned a Kb on CB1 [1] of 15.9 nM.
At CB1 [1], `CC(=O)NC1CCN(c2ncnc3c2nc(-c2ccccc2Cl)n3-c2ccc(Cl)cc2)CC1` [Compound 17g, N-{1-[8-(2-Chlorophenyl)-9-(4-chlorophenyl)-9H-purin-6-yl]-piperidin-4-yl}acetamide] gave a Kb of 631 nM.
`CCCNC(=O)NC1CCN(c2ncnc3c2nc(-c2ccccc2Cl)n3-c2ccc(Cl)cc2)CC1` [Compound 17e, 1-{1-[8-(2-chlorophenyl)-9-(4-chlorophenyl)-9H-purin-6-yl]-piperidin-4-yl}-3-propylurea] registered a Kb at CB1 [1] of 132 nM.
Compound `CCNC(=O)N1CCC(Nc2ncnc3c2nc(-c2ccccc2Cl)n3-c2ccc(Cl)cc2)CC1` [Compound 14c, 4-{[8-(2-Chlorophenyl)-9-(4-chlorophenyl)-9H-purin-6-yl]amino}-N-ethylpiperidine-1-carboxamide] yielded a Kb at CB1 [1] of 1150 nM.
Turning to `CC(C)(C)OC(=O)NC1(c2ccccc2)CCN(c2ncnc3c2nc(-c2ccccc2Cl)n3-c2ccc(Cl)cc2)CC1` [Compound 10, tert-Butyl N-{1-[8-(2-chlorophenyl)-9-(4-chlorophenyl)-9H-purin-6-yl]-4-phenylpiperidin-4-yl}carbamate], in the data set with MDCK-mdr1 cells, the “MDCK-mdr1 A to B” value was less than 1%. Besides, at CB1 [1], the Kb was determined as 3.9 nM.
On to `CS(=O)(=O)N1CCC(Nc2ncnc3c2nc(-c2ccccc2Cl)n3-c2ccc(Cl)cc2)CC1` [Compound 14g, 8-(2-Chlorophenyl)-9-(4-chlorophenyl)-N-(1-methanesulfonylpiperidin-4-yl)-9H-purin-6-amine], for which the Kb on CB1 [1] was found to be 1650 nM.
`CCCCNC(=O)N1CCC(Nc2ncnc3c2nc(-c2ccccc2Cl)n3-c2ccc(Cl)cc2)CC1` [Compound 14f, N-Butyl-4-{[8-(2-chlorophenyl)-9-(4-chlorophenyl)-9H-purin-6-yl]amino}piperidine-1-carboxamide]: the “CB2/CB1 Ki ratio” value on CB1 [3] is given as greater than 5.
On to `CS(=O)(=O)NC1(c2ccccc2)CCN(c2ncnc3c2nc(-c2ccccc2Cl)n3-c2ccc(Cl)cc2)CC1` [Compound 12, N-{1-[8-(2-Chlorophenyl)-9-(4-chlorophenyl)-9H-purin-6-yl]-4-phenylpiperidin-4-yl}methanesulfonamide], for which, in data set [4] (SD rats, 10 mg/kg oral), the “brain penetration (in words)” value was “limited brain penetration” and the “time post dose of maximum concentration” value is 240 min. In data set [4] (oral dosing in rats, 10 mg/kg), the “clearance (in words)” value is “favorable clearance” and the “oral absorption (in words)” value is listed as “excellent oral absorption”. For the same compound, the “MDCK-mdr1 A to B” value in the data set with MDCK-mdr1 cells is recorded as less than 1%.
The compound `CS(=O)(=O)N1CCC[C@H](Nc2ncnc3c2nc(-c2ccccc2Cl)n3-c2ccc(Cl)cc2)C1` [Compound 16e, 8-(2-Chlorophenyl)-9-(4-chlorophenyl)-N-[(3S)-1-methanesulfonylpiperidin-3-yl]-9H-purin-6-amine] came in with a Kb on CB1 [1] of 6040 nM.
Same read-out and setting: in the case of `CCCCNC(=O)NC1(c2ccccc2)CCN(c2ncnc3c2nc(-c2ccccc2Cl)n3-c2ccc(Cl)cc2)CC1` [Compound 13e, 3-Butyl-1-{1-[8-(2-chlorophenyl)-9-(4-chlorophenyl)-9H-purin-6-yl]-4-phenylpiperidin-4-yl}urea] it was 62 nM; in that of `O=C(NC1CCCCC1)NC1(c2ccccc2)CCN(c2ncnc3c2nc(-c2ccccc2Cl)n3-c2ccc(Cl)cc2)CC1` [Compound 13g, 3-{1-[8-(2-Chlorophenyl)-9-(4-chlorophenyl)-9H-purin-6-yl]-4-phenylpiperidin-4-yl}-1-cyclohexylurea], 199 nM.
The same measure, in the same setting: in the case of `CC(=O)N1CCC[C@H](Nc2ncnc3c2nc(-c2ccccc2Cl)n3-c2ccc(Cl)cc2)C1` [Compound 16d, 1-[(3S)-3-{[8-(2-Chlorophenyl)-9-(4-chlorophenyl)-9H-purin-6-yl]-amino}piperidin-1-yl]ethan-1-one] it was 4450 nM; in that of `CCCNC(=O)N1CCC(Nc2ncnc3c2nc(-c2ccccc2Cl)n3-c2ccc(Cl)cc2)CC1` [Compound 14e, 4-{[8-(2-Chlorophenyl)-9-(4-chlorophenyl)-9H-purin-6-yl]amino}-N-propylpiperidine-1-carboxamide], 1960 nM; in that of `CC(=O)N1CCC[C@@H](Nc2ncnc3c2nc(-c2ccccc2Cl)n3-c2ccc(Cl)cc2)C1` [Compound 15d, 1-[(3R)-3-{[8-(2-Chlorophenyl)-9-(4-chlorophenyl)-9H-purin-6-yl]-amino}piperidin-1-yl]ethan-1-one], 920 nM.
Consider `CCNC(=O)N1CCC[C@H](Nc2ncnc3c2nc(-c2ccccc2Cl)n3-c2ccc(Cl)cc2)C1` [Compound 16c, (3S)-3-{[8-(2-Chlorophenyl)-9-(4-chlorophenyl)-9H-purin-6-yl]-amino}-N-ethylpiperidine-1-carboxamide], for which, on CB1 [1], the Kb amounted to 1150 nM.
Still for that read-out and setting: in the case of `CS(=O)(=O)NC1CCN(c2ncnc3c2nc(-c2ccccc2Cl)n3-c2ccc(Cl)cc2)CC1` [Compound 17h, N-{1-[8-(2-Chlorophenyl)-9-(4-chlorophenyl)-9H-purin-6-yl]-piperidin-4-yl}methanesulfonamide] it was 71 nM.
Same read-out and setting: in the case of `CCNC(=O)NC1CCN(c2ncnc3c2nc(-c2ccccc2Cl)n3-c2ccc(Cl)cc2)CC1` [Compound 17c, 1-{1-[8-(2-Chlorophenyl)-9-(4-chlorophenyl)-9H-purin-6-yl]-piperidin-4-yl}-3-ethylurea] it was 149 nM.
The same measure, in the same setting: in the case of `CCNC(=O)N1CCC[C@@H](Nc2ncnc3c2nc(-c2ccccc2Cl)n3-c2ccc(Cl)cc2)C1` [Compound 15c, (3R)-3-{[8-(2-Chlorophenyl)-9-(4-chlorophenyl)-9H-purin-6-yl]-amino}-N-ethylpiperidine-1-carboxamide] it was 1500 nM.
Consider `CCNC1(C(N)=O)CCN(c2ncnc3c2nc(-c2ccccc2Cl)n3-c2ccc(Cl)cc2)CC1` [Compound 2, otenabant], for which the brain exposure in data set [5] is roughly 33%.
As to `Clc1ccc(-n2c(-c3ccccc3Cl)nc3c(NC4CCNCC4)ncnc32)cc1` [Compound 14b, 8-(2-Chlorophenyl)-9-(4-chlorophenyl)-N-(piperidin-4-yl)-9H-purin-6-amine], at CB1 [1], the Kb was 5710 nM.
Same read-out and setting: in the case of `CS(=O)(=O)N1CCC[C@@H](Nc2ncnc3c2nc(-c2ccccc2Cl)n3-c2ccc(Cl)cc2)C1` [Compound 15e, 8-(2-Chlorophenyl)-9-(4-chlorophenyl)-N-[(3R)-1-methanesulfonylpiperidin-3-yl]-9H-purin-6-amine] it was 346 nM; in that of `CC(C)NC(=O)NC1CCN(c2ncnc3c2nc(-c2ccccc2Cl)n3-c2ccc(Cl)cc2)CC1` [Compound 17d, 1-{1-[8-(2-Chlorophenyl)-9-(4-chlorophenyl)-9H-purin-6-yl]-piperidin-4-yl}-3-(propan-2-yl)urea], 133 nM.

The record behind these values is paper PMC4492447 (Journal of medicinal chemistry, 2012).
